How the values were obtained:
[1] = molecular target: T1, carboxylesterase 1 (CE1) (Homo sapiens, UniProt P23141); experiment: Inhibition of human CE1 expressed in human U373MG cells assessed as reduction in enzyme-mediated oseltamivir hydrolysis at 10 uM preincubated for 10 mins followed by oseltamivir addition measured after 30 mins by UPLC-MS analysis relative to control; type: cell-based; conditions: U373MG cells that express human CE1, probe oseltamivir
T1 sequence (P23141 whole entry): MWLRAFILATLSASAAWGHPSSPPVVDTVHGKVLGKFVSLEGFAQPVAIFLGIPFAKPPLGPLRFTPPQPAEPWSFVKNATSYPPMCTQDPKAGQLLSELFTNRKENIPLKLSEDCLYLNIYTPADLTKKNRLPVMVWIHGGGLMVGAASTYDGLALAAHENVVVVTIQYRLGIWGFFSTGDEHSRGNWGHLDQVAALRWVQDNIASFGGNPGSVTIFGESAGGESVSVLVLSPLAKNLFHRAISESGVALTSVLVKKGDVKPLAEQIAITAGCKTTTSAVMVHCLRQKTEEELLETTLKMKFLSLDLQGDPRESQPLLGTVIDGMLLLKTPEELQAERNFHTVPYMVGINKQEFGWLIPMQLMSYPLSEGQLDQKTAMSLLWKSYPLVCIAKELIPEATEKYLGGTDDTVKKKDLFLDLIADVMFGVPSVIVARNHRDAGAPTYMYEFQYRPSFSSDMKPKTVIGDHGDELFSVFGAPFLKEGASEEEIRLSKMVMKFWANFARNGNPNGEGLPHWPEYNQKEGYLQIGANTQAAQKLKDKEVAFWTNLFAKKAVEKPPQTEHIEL
Outline: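 U373MG glioblastoma cells expressing hCE1 (~10^6 per well) pretreated 10 min with 10μM inhibitor, then given oseltamivir (20μM final). After 30 min, media harvested, mixed with an equal volume of acetonitrile and centrifuged. Oseltamivir carboxylate quantified by UPLC (C18, water:acetonitrile gradient) with MS detection. Expressed as percent of DMSO-treated cells. Benzil used as positive control; duplicate points.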

[2] = molecular target: T1, carboxylesterase 1 (CE1); experiment: Irreversible inhibition of human CE1 assessed as residual activity preincubated with enzyme followed by compound dilution measured after 18 hrs using o-NPA as substrate relative to control; conditions: probe o-NPA, read-out: Activity
[3] = Irreversible inhibition of human intestinal carboxylesterase assessed as residual activity preincubated with enzyme followed by compound dilution measured after 18 hrs using o-NPA as substrate relative to control
Outline: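 Purified recombinant hiCE pre-incubated with inhibitor, then extensively diluted and passed through size-exclusion filtration to remove free compound. Recovered protein assayed for residual esterase activity with o-NPA. Benzil (reversible inhibitor) and DMSO (solvent) served as controls.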

[4] = molecular target: T2, Acetylcholinesterase (Homo sapiens, UniProt P22303); experiment: Inhibition of human AChE using acetylthiocholine as substrate
T2 sequence (P22303 whole entry): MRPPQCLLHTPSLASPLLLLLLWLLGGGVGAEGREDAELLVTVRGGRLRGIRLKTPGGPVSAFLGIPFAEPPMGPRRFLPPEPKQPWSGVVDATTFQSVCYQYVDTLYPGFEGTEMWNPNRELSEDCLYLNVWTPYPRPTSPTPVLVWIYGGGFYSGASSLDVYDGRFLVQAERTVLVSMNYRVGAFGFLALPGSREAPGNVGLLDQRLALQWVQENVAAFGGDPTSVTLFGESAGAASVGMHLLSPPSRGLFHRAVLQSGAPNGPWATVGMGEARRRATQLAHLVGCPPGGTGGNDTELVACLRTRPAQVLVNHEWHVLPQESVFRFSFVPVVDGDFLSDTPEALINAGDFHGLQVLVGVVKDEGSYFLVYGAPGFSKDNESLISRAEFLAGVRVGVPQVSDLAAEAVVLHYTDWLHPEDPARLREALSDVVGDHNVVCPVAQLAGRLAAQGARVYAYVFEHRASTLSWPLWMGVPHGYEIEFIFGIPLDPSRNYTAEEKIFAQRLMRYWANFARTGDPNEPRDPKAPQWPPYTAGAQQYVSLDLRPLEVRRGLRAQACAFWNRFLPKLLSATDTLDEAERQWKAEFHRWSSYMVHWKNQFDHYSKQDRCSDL

[5] = molecular target: T1, carboxylesterase 1 (CE1); experiment: Inhibition of human CE1 expressed in human U373MG cells assessed as reduction in enzyme-mediated oseltamivir hydrolysis by measuring oseltamivir carboxylate level at 10 uM preincubated for 10 mins followed by oseltamivir addition measured after 30 mins by UPLC-MS analysis relative to control; type: cell-based; design: scale not given: the % may be the effect or the level left; conditions: U373MG cells that express human CE1, probe oseltamivir, read-out: Activity
Outline: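 U373MG glioblastoma cells engineered to express hCE1 (~10^6 per well) were pre-incubated 10 min with 10μM inhibitor, then oseltamivir was added (20μM final) for 30 min. Media were harvested, mixed with an equal volume of acetonitrile and centrifuged. Oseltamivir carboxylate was measured by UPLC (C18, water:acetonitrile gradient) with MS detection, as percent of DMSO-treated cells. Benzil was the positive control; duplicate points.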

[6] = molecular target: T3, Cholinesterase (Homo sapiens, UniProt P06276); experiment: Inhibition of human BuChE using butyrylhiocholine as substrate
T3 sequence (P06276 whole entry): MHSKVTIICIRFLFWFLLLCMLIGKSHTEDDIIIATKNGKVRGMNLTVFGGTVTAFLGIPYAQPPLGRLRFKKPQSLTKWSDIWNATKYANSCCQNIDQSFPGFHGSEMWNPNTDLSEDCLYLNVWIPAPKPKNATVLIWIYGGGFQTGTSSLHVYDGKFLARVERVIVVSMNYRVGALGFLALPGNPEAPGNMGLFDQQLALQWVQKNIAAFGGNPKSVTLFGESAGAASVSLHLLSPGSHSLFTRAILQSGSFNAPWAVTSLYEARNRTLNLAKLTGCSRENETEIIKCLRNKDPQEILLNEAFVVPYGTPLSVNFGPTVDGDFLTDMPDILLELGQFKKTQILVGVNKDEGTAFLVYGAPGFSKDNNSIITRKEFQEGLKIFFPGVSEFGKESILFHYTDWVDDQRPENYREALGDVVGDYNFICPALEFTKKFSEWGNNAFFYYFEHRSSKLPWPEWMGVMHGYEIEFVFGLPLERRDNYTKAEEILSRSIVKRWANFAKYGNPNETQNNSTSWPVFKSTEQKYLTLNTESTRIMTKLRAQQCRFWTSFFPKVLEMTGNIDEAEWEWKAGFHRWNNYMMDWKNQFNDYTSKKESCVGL

[7] = Inhibition of human intestinal carboxylesterase using o-nitrophenyl acetate as substrate
Outline: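 Recombinant hiCE secreted from baculovirus-infected Spodoptera frugiperda cells and purified from serum-free medium. Activity measured spectrophotometrically with o-nitrophenyl acetate as substrate. Routinely at least 8 inhibitor concentrations tested, and Ki derived.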

[8] = molecular target: T2, Acetylcholinesterase; experiment: Inhibition of human AChE at 10 uM using acetylthiocholine as substrate relative to control
[9] = molecular target: T3, Cholinesterase; experiment: Inhibition of human BuChE at 10 uM using butyrylhiocholine as substrate relative to control
[10] = molecular target: T4, Liver carboxylesterase 1 (Homo sapiens, UniProt P23141); experiment: Inhibition of human CE1 using o-NPA as substrate
T4 sequence (P23141 whole entry): T1 sequence (P23141 whole entry)
Outline: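 Recombinant human CE1 was purified from serum-free media of baculovirus-infected Spodoptera frugiperda cells secreting the enzyme. Activity was read spectrophotometrically with o-nitrophenyl acetate as substrate. At least 8 inhibitor concentrations were used and Ki was derived from them.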

[11] = molecular target: T4, Liver carboxylesterase 1; experiment: Binding affinity to serine residue of human CE1 assessed as adduct formation at 10 uM by mass spectrum analysis
Outline: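 hCE1 purified from serum-free medium of baculovirus-infected Spodoptera frugiperda cells, incubated with 10μM inhibitor. Unbound compound removed by dilution and repeated size-exclusion spin chromatography. Intact mass by ESI positive-mode MS (600–2800 m/z) in 3:2 water-acetonitrile with 0.1% formic acid, 2 min acquisition. Spectra deconvoluted, and adduct read as mass shift versus DMSO-treated protein.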

Compound: C[C@H]1COc2c1c(=O)oc(=O)c1c3c(ccc21)C(C)(C)CCC3
- inhibition at 0.5 h, 10 µM [1]: > 70%
- activity at 18 h [2]: 3 to 16%
- Activity [3]: 1 to 9%
- IC50 [4]: 3.21 µM
- activity at 0.5 h, 10 µM [5]: 10%
- IC50 [6]: 2.84 µM
- Ki [7]: 0.00075 µM
- inhibition [8]: 68%
- inhibition [9]: 69%

Compound: Cc1cccc2c1ccc1c3c(c(=O)oc(=O)c12)[C@@H](C)CO3
- inhibition at 0.5 h, 10 µM [1]: 99%
- activity at 18 h [2]: 9%
- Activity [3]: 18%
- IC50 [4]: 10.1 µM
- activity at 0.5 h, 10 µM [5]: 1%
- Ki [10]: 0.0036 µM
- IC50 [6]: 7.82 µM
- Ki [7]: 0.00061 µM
- Activity [11]: Active
- inhibition [8]: 66%
- inhibition [9]: 61%

Compound: Cc1cccc2c1ccc1c3occ(C)c3c(=O)oc(=O)c21
- inhibition at 0.5 h, 10 µM [1]: > 70%
- activity at 18 h [2]: 54%
- Activity [3]: 4%
- IC50 [4]: > 10 µM
- activity at 0.5 h, 10 µM [5]: 12%
- Ki [10]: 0.0024 µM
- IC50 [6]: > 10 µM
- Ki [7]: 0.00082 µM
- inhibition [8]: 47%
- inhibition [9]: 32%

Compound: O=C(C(=O)c1ccccc1)c1ccccc1 [BENZIL]
- activity at 18 h [2]: 85%
- Activity [3]: 98%
- activity at 0.5 h, 10 µM [5]: 5%

Compound: O=S(=O)(F)Cc1ccccc1 [PHENYLMETHYLSULFONYLFLUORIDE]
- Activity [11]: Active

Compound: Cc1coc2c1c(=O)oc(=O)c1c3c(ccc12)C(C)(C)CCC3
- inhibition at 0.5 h, 10 µM [1]: > 70%
- activity at 18 h [2]: 6 to 10%
- Activity [3]: 0.1 to 40%
- IC50 [4]: 3.31 µM
- activity at 0.5 h, 10 µM [5]: 27%
- IC50 [6]: 7.88 µM
- Ki [7]: 0.0014 µM
- Activity [11]: Active
- inhibition [8]: 65%
- inhibition [9]: 38%
